In ChEMBL document CHEMBL3822365, “Probing the Anticancer Action of Oridonin with Fluorescent Analogues: Visualizing Subcellular Localization to Mitochondria” (J Med Chem, 2016):
Calls of active or inactive are those of the source. No cut-off for these calls is given here.

Key:
[1] = Cytotoxicity against human Bel7402 cells assessed as growth inhibition at 100 uM after 72 hrs by MTT assay; format: functional; settings: Bel-7402, 72 h, read-out: GI
Summary of the method: (§1)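 Bel-7402 cells exposed to compound for 72 h, then MTT read-out of percent growth inhibition at the single stated concentration. Values are the mean of three independent experiments.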

[2] = Cytotoxicity against human Bel7402 cells assessed as growth inhibition at 10 uM after 72 hrs by MTT assay; format: functional; settings: Bel-7402, 72 h, read-out: GI; summary of the method: as §1
[3] = Cytotoxicity against human Bel7402 cells assessed as growth inhibition at 1 uM after 72 hrs by MTT assay; format: functional; settings: Bel-7402, 72 h, read-out: GI; summary of the method: as §1
HepG2 [4] = assay: Cytotoxicity against human HepG2 cells assessed as inhibition of cell proliferation after 72 hrs by MTT assay; format: functional, cell-based; settings: HepG2, 72 h
Summary of the method: (§2)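 Log-phase cells seeded at 5 × 10^4 cells/mL and exposed to compound for 72 h at 37 °C, 5% CO2. MTT (5 mg/mL) added for a further 4 h, formazan dissolved in DMSO, OD read at 490 nm. Negative reference 0.1% DMSO, positive reference paclitaxel. IC50 given as mean ± SD, n = 3.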

A549 [5] = assay: Cytotoxicity against human A549 cells assessed as inhibition of cell proliferation after 72 hrs by MTT assay; format: functional, cell-based; settings: A549, 72 h; summary of the method: as §2
HeLa = assay: Cytotoxicity against human HeLa cells assessed as inhibition of cell proliferation after 72 hrs by MTT assay; format: functional, cell-based; summary of the method: as §2
HepG2 [6] = assay: Drug uptake in human HepG2 cells at 5 uM after 1 hr by inverted confocal microscopy; format: ADME, cell-based; settings: hepg2, 1 h
Summary of the method: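 HepG2 cells were incubated with probe at 5 μM for 1 h and then examined by fluorescence microscopy for intracellular staining.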

HepG2 [7] = assay: Drug uptake in human HepG2 cells at 1 uM after 5 mins by inverted confocal microscopy; format: ADME, cell-based; settings: hepg2, 5 min
A549 [8] = assay: Drug uptake in human A549 cells at 1 uM after 5 mins by inverted confocal microscopy; format: ADME, cell-based; settings: a549, 5 min
HepG2 [9] = assay: Drug uptake in human HepG2 cells at 1 uM after 12 hrs by inverted confocal microscopy; format: ADME, cell-based; settings: hepg2, 12 h
Summary of the method: (§3)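 Live A549 or HepG2 cells were given 1 μM probe for 12 h and washed with media. Confocal imaging used ex 405/em 460 nm at 40× on an inverted microscope. Each experiment was repeated three times.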

[10] = Drug uptake in human A549 cell cytoplasm at 1 uM after 12 hrs by inverted confocal microscopy; format: ADME, cell-based; settings: a549, 12 h; summary of the method: as §3
[11] = Drug uptake in mitochondria of human A549 cells at 1 uM after 1 hr by MitoTracker staining based confocal laser scanning microscopy; format: ADME; settings: a549, 1 h
Summary of the method: (§4)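 A549 cells were treated with 1 μM probe for 1, 3, 12 or 24 h and washed in PBS. They were then stained with MitoTracker Red CMXRos (200 nM, 0.5 h), washed in cold PBS, fixed with paraformaldehyde and imaged by confocal laser scanning microscopy. Mitochondrial overlap was quantified as Pearson's coefficient (Rr).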

[12] = Drug uptake in mitochondria of human A549 cells at 1 uM after 12 hrs by MitoTracker staining based confocal laser scanning microscopy; format: ADME; settings: a549, 12 h; summary of the method: as §4
[13] = Drug uptake in mitochondria of human A549 cells at 1 uM after 24 hrs by MitoTracker staining based confocal laser scanning microscopy; format: ADME; settings: a549, 24 h; summary of the method: as §4
A549 [14] = assay: Dissipation of mitochondrial membrane potential in human A549 cells at 1 uM by JC-1 staining based confocal microscopy; format: functional, cell-based; settings: TDE = time-dependent effect
Summary of the method: (§5)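 A549 cells were exposed to 1 μM compound for 12 to 48 h. They were then loaded with JC-1 at 10 μg/mL for 30 min at 37 °C and washed in PBS for 5 min. Aggregate (red, ex 525/em 600 nm) and monomer (green, ex 490/em 535 nm) signals were read by microplate reader or confocal microscope. Value is the red:green ratio, 10000 cells per condition, mean ± SD of three independent experiments.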

A549 [15] = assay: Dissipation of mitochondrial membrane potential in human A549 cells assessed as ratio of red to green fluorescence at 1 uM after 12 to 48 hrs by JC-1 staining based confocal microscopy; format: functional; summary of the method: as §5
A549 [16] = assay: Dissipation of mitochondrial membrane potential in human A549 cells assessed as ratio of red to green fluorescence at 1 uM after 48 hrs by JC-1 staining based confocal microscopy; format: functional; summary of the method: as §5
A549 [17] = assay: Drug uptake in human A549 cells at 1 uM preincubated with oridonin for 24 hrs followed by compound addition measured after 1 hr by confocal microscopy; format: ADME, cell-based; settings: a549, 1 h
A549 [18] = assay: Drug uptake in human A549 cells at 1 uM preincubated with compound 25 for 24 hrs followed by compound addition measured after 1 hr by confocal microscopy; format: ADME, cell-based; settings: a549, 1 h
A549 [19] = assay: Drug uptake in human A549 cells at 1 uM preincubated with compound 26 for 24 hrs followed by compound addition measured after 1 hr by confocal microscopy; format: ADME, cell-based; settings: a549, 1 h
HepG2 [20] = assay: Drug uptake in human HepG2 cells at 20 uM after 1 hr by inverted confocal microscopy; format: ADME, cell-based; settings: hepg2, 1 h
Summary of the method: (§6)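 HepG2 cells incubated with probe for 1 h, then intracellular fluorescence imaged by fluorescence microscopy.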

A549 [21] = assay: Dissipation of mitochondrial membrane potential in human A549 cells at 20 uM after 1 to 48 hrs by […]; format: functional, cell-based
[22] = Antiproliferative activity against human NCI-H929 cells assessed as reduction in cell viability after 24 to 72 hrs by MTT assay; format: functional, cell-based
HepG2 [23] = assay: Drug uptake in human HepG2 cells at 50 to 100 uM after 1 hr by inverted confocal microscopy; format: ADME, cell-based; settings: hepg2, 1 h; summary of the method: as §6
K562 = assay: Antiproliferative activity against human K562 cells; format: functional, cell-based
A549 [24] = assay: Dissipation of mitochondrial membrane potential in human A549 cells at 10 uM after 36 hrs by JC-1 staining based confocal microscopy; format: functional, cell-based
Summary of the method: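 A549 cells were exposed to 10 μM compound for 36 h or left untreated. They were then loaded with 10 μg/mL JC-1 for 30 min at 37 °C and washed 5 min in PBS. The red-to-green fluorescence shift was viewed by confocal microscopy. Done in triplicate.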

A549 [25] = assay: Induction of apoptosis in human A549 cells assessed as cytochrome c release from mitochondria to cytosol at 3 uM after 24 to 48 hrs by MitoTracker probe/DAPI staining based confocal laser scanning microscopy; format: functional, cell-based
Summary of the method: (§7)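 A549 cells exposed to compound for 24 or 48 h, then stained with MitoTracker Red for 30 min. Cells fixed in 4% formaldehyde, permeabilized with 0.2% Triton X-100 and blocked in 5% BSA for 1 h. Anti-cytochrome c primary antibody applied overnight at 4 °C, then Alexa Fluor 488 goat anti-rabbit for 2 h. DAPI nuclear counterstain, imaged by confocal microscopy.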

A549 [26] = assay: Induction of apoptosis in human A549 cells assessed as cytochrome c release from mitochondria to cytosol at 5 uM after 24 to 48 hrs by MitoTracker probe/DAPI staining based confocal laser scanning microscopy; format: functional, cell-based; summary of the method: as §7

Row | Structure (SMILES) | inhibition of growth at 100 µM [1] | inhibition of growth at 10 µM [2] | inhibition of growth at 1 µM [3] | IC50 (HepG2 [4]) | IC50 (A549 [5]) | IC50 (HeLa) | also measured
1 | C[C@H]1C(=O)[C@]23[C@H](O)[C@H]1CC[C@H]2[C@@]12CO[C@@]3(O)[C@@H](O)[C@@H]1C(C)(C)CC[C@@H]2O | 57.2% | 4.2% | 2.1% | 70.6 µM | 67 µM | 52.7 µM | –
2 | C=C1C(=O)[C@]23[C@H](OC(=O)CCCC(=O)OCCCCOC(=O)c4cc5ccc(N(CC)CC)cc5oc4=O)[C@H]1CC[C@H]2[C@@]12CO[C@@]3(O)[C@@H](O)[C@@H]1C(C)(C)CC[C@@H]2O | 93.8% | 94% | 88.6% | 2.6 µM | 5.1 µM | 2 µM | Drug uptake (HepG2 [6]): Active; Drug uptake (HepG2 [7]): Active; Drug uptake (A549 [8]): Active; Drug uptake (HepG2 [9]): Active; Drug uptake [10]: Active; Drug uptake [11]: Active; Drug uptake [12]: Active; Drug uptake [13]: Not Active; Activity (A549 [14]): tde; Ratio (A549 [15]): 1.496; Ratio (A549 [16]): 0.312; Activity (A549 [17]): Not Active; Drug uptake (A549 [18]): Not Active; Drug uptake (A549 [19]): Active
3 | C=C1C(=O)[C@]23[C@H](OC(=O)CCCCCCC)[C@H]1CC[C@H]2[C@@]12CO[C@@]3(O)[C@@H](O)[C@@H]1C(C)(C)CC[C@@H]2O | 94.7% | 92.7% | 57.5% | – | – | – | –
4 | C=C1C(=O)[C@]23[C@H](OC(=O)CCC(=O)OCCOC(=O)c4cc5ccc(N(CC)CC)cc5oc4=O)[C@H]1CC[C@H]2[C@@]12CO[C@@]3(O)[C@@H](O)[C@@H]1C(C)(C)CC[C@@H]2O | 94.4% | 72.4% | 11.5% | – | – | – | –
5 | C=C1C(=O)[C@]23[C@H](OC(=O)CCCC(=O)OCCCOC(=O)c4cc5ccc(N(CC)CC)cc5oc4=O)[C@H]1CC[C@H]2[C@@]12CO[C@@]3(O)[C@@H](O)[C@@H]1C(C)(C)CC[C@@H]2O | 94.6% | 89.9% | 2.7% | – | – | – | –
6 | C=C1C(=O)[C@]23[C@H](OC(=O)CCCC(=O)OCCOC(=O)c4cc5ccc(N(CC)CC)cc5oc4=O)[C@H]1CC[C@H]2[C@@]12CO[C@@]3(O)[C@@H](O)[C@@H]1C(C)(C)CC[C@@H]2O | 94.6% | 85% | 4.9% | – | – | – | –
7 | CCN(CC)c1ccc2cc(C(=O)OCCCCOC(=O)CCCC(=O)O[C@@H]3[C@H]4CC[C@H]5[C@@]67CO[C@@](O)([C@@H](O)[C@@H]6C(C)(C)CC[C@@H]7O)[C@@]35C(=O)[C@@H]4C)c(=O)oc2c1 | 37.2% | 3.7% | 1.8% | 144 µM | 78 µM | 79.6 µM | Drug uptake (HepG2 [20]): Not Active; Activity (A549 [21]): inactive
8 | C=C1C(=O)[C@]23[C@H](OC(=O)CCCC(=O)OCCOCCOC(=O)c4cc5ccc(N(CC)CC)cc5oc4=O)[C@H]1CC[C@H]2[C@@]12CO[C@@]3(O)[C@@H](O)[C@@H]1C(C)(C)CC[C@@H]2O | 94.6% | 70.1% | 1.4% | – | – | – | –
9 | C=C1C(=O)[C@]23[C@H](O)[C@H]1CC[C@H]2[C@]12CCCC(C)(C)[C@H]1[C@H](O)[C@@]3(O)OC2 | – | – | – | – | – | – | IC50 [22]: 0.85 µM
10 | CCN(CC)c1ccc2cc(C(=O)OCCO)c(=O)oc2c1 | 9.5% | 3.7% | 0.7% | – | – | – | Drug uptake (HepG2 [23]): Not Active
11 | C=C1C(=O)[C@]23C[C@H]1CC[C@H]2[C@]1(COC3=O)[C@@H](OC(C)=O)CCC(C)(C)[C@H]1CO | – | – | – | – | – | – | IC50 (K562): 3.56 µM
12 | C=C1C(=O)[C@]23[C@H](OC(=O)CCC(=O)OCCOC(=O)Cc4cc(=O)oc5cc(N(C)C)ccc45)[C@H]1CC[C@H]2[C@@]12CO[C@@]3(O)[C@@H](O)[C@@H]1C(C)(C)CC[C@@H]2O | 93.3% | 46.4% | 1.1% | 8.8 µM | 11.2 µM | 4.6 µM | Drug uptake (HepG2 [6]): Active; Drug uptake (HepG2 [9]): Active; Drug uptake [10]: Active
13 | C=C1C(=O)[C@]23[C@H](O)[C@H]1CC[C@H]2[C@@]12CO[C@]3(O)[C@@H](O)[C@@H]1C(C)(C)CC[C@@H]2O [ORIDONIN] | 94.6% | 94.8% | 37.9% | 15.2 µM | 10.4 µM | 17.8 µM | Activity (A549 [24]): Active; Activity (A549 [25]): Active; Activity (A549 [26]): Active
14 | C=C1C(=O)[C@]23[C@H](OC(=O)Cc4cc(=O)oc5cc(N(C)C)ccc45)[C@H]1CC[C@H]2[C@@]12CO[C@@]3(O)[C@@H](O)[C@@H]1C(C)(C)CC[C@@H]2O | 92.4% | 94.5% | 13.6% | – | – | – | –
